# Measurements pooled from the literature.
# Protocols differ between the studies behind these lines.
# Observed: cell growth or viability
Compound,cell line,method,time,measurement,result
O=C(Cn1cnc2ccccc21)NN=Cc1ccc(O)cc1O,SH-SY5Y,MTT,24 h,IC50,89.2 µM
CC(Oc1ccc(Cl)cc1Cl)C(=O)NC(c1ccc(F)cc1)C1CCC1 (centres unmarked),CHO,LDH,,CC50,> 100 µM
CN1CCN(CC2CCN(c3nccc4[nH]c(-c5cc(F)cc(F)c5)nc34)CC2)CC1,CHO,,,CC50,24 µM
CC(Oc1ccc(F)cc1Cl)C(=O)NCc1ccc2c(c1)OCO2 (centres unmarked),CHO,LDH,,CC50,> 100 µM
COc1ccc(S(=O)(=O)ON=C2C=C(C)C(=O)C(C)=C2)cc1,SH-SY5Y,,,CC50,0.19 µM
C#CCN[C@@H]1CCc2ccccc21,SH-SY5Y,MTT,24 h,IC50,> 500 µM
O=[N+]([O-])c1ccc(-c2nc3cccc(O)c3[nH]2)o1,CHO,resazurin,72 h,CC50,97 µM
CN1CCN(c2nccc3nc(-c4ccc(F)c(F)c4)[nH]c23)CC1,CHO,,,CC50,> 50 µM
